Runt-SMMHC FRET – blocks binding of human RUNX1 Runt domain to CBFb-SMMHC; Q01196+Q13951; Cerulean-Runt/Venus-CBFb-SMMHC FRET ratio 530/480, 1 h; inhibition, % at 20 µM; 0.74% of 220,000 active; AID 1434;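 active = mean inhibition across duplicate retests at 20 µM reaching about 50%, limit read from the data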;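 also: inhibitors lower the FRET ratio by blocking Runt binding to CBFb-SMMHC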
Target sequence (Q01196 whole entry, looked up, the tested form may be a part): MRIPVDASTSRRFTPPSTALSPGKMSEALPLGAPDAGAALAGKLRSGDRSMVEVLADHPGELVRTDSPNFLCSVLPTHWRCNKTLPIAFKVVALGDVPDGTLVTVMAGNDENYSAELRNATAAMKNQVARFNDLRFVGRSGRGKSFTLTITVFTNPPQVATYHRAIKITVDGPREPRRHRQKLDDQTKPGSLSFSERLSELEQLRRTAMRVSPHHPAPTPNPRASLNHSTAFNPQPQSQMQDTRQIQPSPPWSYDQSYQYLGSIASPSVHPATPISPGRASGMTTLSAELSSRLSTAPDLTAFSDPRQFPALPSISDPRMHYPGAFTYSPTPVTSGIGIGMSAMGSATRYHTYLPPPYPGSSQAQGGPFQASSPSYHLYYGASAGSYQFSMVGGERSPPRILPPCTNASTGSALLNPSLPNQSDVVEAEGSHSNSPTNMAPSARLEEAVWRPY
Target sequence (Q13951 whole entry, looked up, the tested form may be a part): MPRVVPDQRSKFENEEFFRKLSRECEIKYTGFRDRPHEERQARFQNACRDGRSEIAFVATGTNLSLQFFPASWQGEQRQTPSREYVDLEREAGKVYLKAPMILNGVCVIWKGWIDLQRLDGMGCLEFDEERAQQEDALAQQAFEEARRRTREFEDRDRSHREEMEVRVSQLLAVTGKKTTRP
RBBP9 inhibitor – inhibitors of human serine hydrolase RBBP9 | recombinant RBBP9, FP-Rh probe fluorescence polarization | AID 1515 | inhibition, % at 7.94 µM | 0.2% of 220,000 active | O75884;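 active = inhibition above the campaign mean of all tested compounds plus 3 SD, cut at about 14% in these data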
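Measured by: FP readout at 525/598 nm; material: recombinant human RBBP9; also added: Serine-hydrolase probe FP-Rh, 375 nM pre-mixing; medium: Tris buffer pH 8.0, NaCl, Pluronic; replication: one well per compound; doses: one concentration, 7.94 µM nominal, 0.794% DMSO; timing: preincubation 30 min plus labeling 45 min at 25 °C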
Hck-Nef inh – human Hck-Nef kinase inhibition | AID 463187 | 0.68% of 220,000 active | P08631 | Recombinant Hck-YEEI plus Nef, Z-Lyte FRET kinase assay | inhibition, % at 20 µM;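 active = Hck-Nef kinase inhibition above about 50%, limit read from the data; inactive = inhibition below that limit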
RanGTP-Impb inh – inhibitors of RanGTP-importin-beta interaction, primary screen, biochemical, FRET, CFP-Ran, YFP-importin-beta, homogeneous. cell-free CFP-Ran/YFP-importin-beta FRET ratio. inhibition, % (no concentration beside the values). 1.1% of 300,000 active. AID 2216;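 active = more than half of the replicate wells show a fall in the fluorescence ratio signal beyond about 16%, limit read from the data, passing the limit was not always enough; inconclusive = exactly half of the replicate wells pass the set limit; inactive = fewer than half of replicates pass the limit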
PfM18AAP inh-1 – PfM18AAP enzyme inhibition; recombinant PfM18AAP, H-Glu-NHMec fluorogenic cleavage; inhibition, % at 7.35 µM; 1.2% of 290,000 active; AID 1822;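 active = inhibition above the campaign mean inhibition over all tested compounds plus 3 SD, cut at about 28% in these data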
Runt-CBFb FRET – inhibitors of human RUNX1 Runt domain binding to CBFb; Q01196+Q13951; Cerulean-Runt/Venus-CBFb FRET ratio 530/480, 1 h; inhibition, % at 20 µM; 0.46% of 220,000 active; AID 1496;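 active = inhibition over about 50% at 20 µM in the single-dose screen, limit read from the data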
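System: Cerulean-labeled Runt domain protein | Quantity: 100 nM of each labeled protein | Schedule: 1 h compound exposure, room temperature | Detection: Fluorescence energy transfer, 422 nm excitation, 530/480 nm emission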
PfM18AAP inh-2 – confirmation of Plasmodium falciparum M18 aspartyl aminopeptidase inhibitors. 28% of 2,400 active. inhibition, % at 7.35 µM. shares compounds with PfM18AAP inh-1. recombinant PfM18AAP, H-Glu-NHMec fluorogenic cleavage;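 active = mean inhibition over replicate wells above the hit cutoff set for the earlier primary screen, cut at about 29% in these data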
CTSL1 counter – counter-screen for PFM18AAP inhibitors: confirmation of human cathepsin L inhibitors | shares compounds with PfM18AAP inh-1 | purified cathepsin L1, Z-Leu-Arg-MCA fluorescence | inhibition, % at 5.96 µM | 2,400 tested, under 10 active;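 active = average inhibition across replicates above the hit cutoff set in the earlier primary screen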
A number is an active result. Compounds with a hit are over-represented: about 2.9% of the library has one in this group of screens.

What do the screens show for `N#Cc1c(N)oc(-c2ccc3c(c2)OCO3)c1-c1ccc2c(c1)OCO2`?
Runt-SMMHC FRET: inactive; RBBP9 inhibitor: inactive; Hck-Nef inh: inactive; RanGTP-Impb inh: inactive; PfM18AAP inh-1: 47.9; Runt-CBFb FRET: inactive; PfM18AAP inh-2: inactive; CTSL1 counter: inactive

What do the screens show for `Nc1ccc(-n2cc(-c3ccccc3)[nH]c2=S)cc1`?
RanGTP-Impb inh: inactive; PfM18AAP inh-1: 44.1; PfM18AAP inh-2: inactive; CTSL1 counter: inactive

Results for COc1ccc2nc3sc(C(=O)NCc4cccs4)c(N)c3cc2c1 ?
Runt-SMMHC FRET: inactive; RBBP9 inhibitor: inactive; Hck-Nef inh: inactive; RanGTP-Impb inh: inactive; PfM18AAP inh-1: inactive; Runt-CBFb FRET: inactive

What do the screens show for `Cc1[nH]n(-c2ccccc2)c(=S)c1C=NCCCN=Cc1c(C)[nH]n(-c2ccccc2)c1=S`?
Runt-SMMHC FRET: inactive; RBBP9 inhibitor: inactive; Hck-Nef inh: inactive; RanGTP-Impb inh: inactive; PfM18AAP inh-1: 59; Runt-CBFb FRET: inactive; PfM18AAP inh-2: inactive; CTSL1 counter: inactive

How did CN(C)S(=O)(=O)c1cccc(-n2sc3ccccc3c2=O)c1 do in these assays?
Runt-SMMHC FRET: inactive; RBBP9 inhibitor: inactive; Hck-Nef inh: inactive; PfM18AAP inh-1: 43.4; Runt-CBFb FRET: inactive; PfM18AAP inh-2: 42.6; CTSL1 counter: inactive

Results for COCCN(C(=O)COC(=O)c1cc(C)oc1C)c1c(N)n(Cc2ccccc2)c(=O)[nH]c1=O ?
RanGTP-Impb inh: inactive

What do the screens show for `Cc1cc(C)n(CCC(=O)N/N=C/c2ccc(O)cc2)n1`?
Runt-SMMHC FRET: inactive; RBBP9 inhibitor: inactive; Hck-Nef inh: inactive; RanGTP-Impb inh: inactive; PfM18AAP inh-1: inactive; Runt-CBFb FRET: inactive

What do the screens show for `CCCN(C(=O)c1cccc(-n2cccc2)c1)c1c(N)n(Cc2ccccc2)c(=O)[nH]c1=O`?
RanGTP-Impb inh: inactive

How did COc1ccc(/C=N/Nc2nc(C(=O)O)cs2)cc1 do in these assays?
RanGTP-Impb inh: inconclusive; PfM18AAP inh-1: 34; PfM18AAP inh-2: inactive; CTSL1 counter: inactive

Results for CCn1c(COc2ccccc2OC)nnc1SCC(=O)NC1CCCC1 ?
RanGTP-Impb inh: inactive; PfM18AAP inh-1: inactive

How did Cc1cccc(OC2CCN(Cc3c(C(=O)N4CCCC4)nc4ccccn34)CC2)c1 do in these assays?
Runt-SMMHC FRET: inactive; RBBP9 inhibitor: inactive; Hck-Nef inh: inactive; RanGTP-Impb inh: inactive; PfM18AAP inh-1: inactive; Runt-CBFb FRET: inactive

What do the screens show for `O=C(O)Cn1cc(/C=N/Nc2ccc([N+](=O)[O-])cn2)c2ccccc21`?
RanGTP-Impb inh: inactive; PfM18AAP inh-1: 53; PfM18AAP inh-2: inactive; CTSL1 counter: inactive

How did O=C(/C=C/c1ccc(O)c(O)c1)c1ccccc1O do in these assays?
Runt-SMMHC FRET: inactive; RBBP9 inhibitor: inactive; Hck-Nef inh: inactive; RanGTP-Impb inh: inactive; PfM18AAP inh-1: 72.4; Runt-CBFb FRET: inactive; PfM18AAP inh-2: 61.0; CTSL1 counter: inactive

Results for COc1ccc(-c2cc(-c3ccccc3)nc(NN)n2)cc1OC ?
RanGTP-Impb inh: inactive; PfM18AAP inh-1: 33.8; PfM18AAP inh-2: inactive; CTSL1 counter: inactive

What do the screens show for `CC(C)C(NC(=O)c1ccco1)C(=O)NCc1ccc(C(=O)O)cc1` (stereo unspecified)?
RanGTP-Impb inh: inactive; PfM18AAP inh-1: inactive

What do the screens show for `CCOC(=O)C(NC(=O)N(C)C)(Nc1sc(C)c(CC)c1C#N)C(F)(F)F` (stereo unspecified)?
Runt-SMMHC FRET: inactive; RBBP9 inhibitor: inactive; Hck-Nef inh: inactive; RanGTP-Impb inh: inactive; PfM18AAP inh-1: 49; Runt-CBFb FRET: inactive; PfM18AAP inh-2: inactive; CTSL1 counter: inactive

Assay outcomes deposited in PubChem by several laboratories.
